Assay results as given in ChEMBL document CHEMBL4138280, “Ribocyclophanes A-E, Glycosylated Cyclophanes with Antiproliferative Activity from Two Cultured Terrestrial Cyanobacteria” (J Nat Prod, 2018).
pIC50: −log10 of the molar value. Active and inactive are the calls of the source. The calls are words filed in the database; no cut-off is given here.

How the values were obtained:
MDA-MB-435 [1] = assay: Antiproliferative activity against human MDA-MB-435 cells after 96 hrs by CellTiter 96 AQueous one solution cell proliferation assay; assay type: functional, cell-based; details: MDA-MB-435, 96 h
Summary of the method: (§1)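 Cells kept in RPMI 1640 with 10% FBS, penicillin (100 units/mL) and streptomycin (100 μg/mL) at 37 °C, 5% CO₂. Log-phase cells were trypsinized and seeded at 5000 per well, then left overnight. DMSO solutions were serially diluted and added at 25, 5.0, 1.0, 0.2 and 0.04 μg/mL for 96 h at 37 °C. Viability was read by absorbance as percent viable cells versus solvent control.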

MDA-MB-231 [2] = assay: Antiproliferative activity against human MDA-MB-231 cells after 96 hrs by CellTiter 96 AQueous one solution cell proliferation assay; assay type: functional, cell-based; details: MDA-MB-231, 96 h; summary of the method: as §1
MDA-MB-435 [3] = assay: Antiproliferative activity against human MDA-MB-435 cells assessed as viable cells at 1 ng/ml after 96 hrs by CellTiter 96 AQueous one solution cell proliferation assay relative to control; assay type: functional; details: MDA-MB-435, 96 h, read-out: Activity
MDA-MB-231 [4] = assay: Antiproliferative activity against human MDA-MB-231 cells at 0.04 to 25 ug/ml after 96 hrs by CellTiter 96 AQueous one solution cell proliferation assay
MDA-MB-435 [5] = assay: Antiproliferative activity against human MDA-MB-435 cells at 0.04 to 25 ug/ml after 96 hrs by CellTiter 96 AQueous one solution cell proliferation assay
MDA-MB-231 [6] = assay: Antiproliferative activity against human MDA-MB-231 cells at 25 ug/ml after 96 hrs by CellTiter 96 AQueous one solution cell proliferation assay
MDA-MB-435 [7] = assay: Antiproliferative activity against human MDA-MB-435 cells at 25 ug/ml after 96 hrs by CellTiter 96 AQueous one solution cell proliferation assay

Question: Which results are given for `CCCC[C@H]1CCCC[C@H](C)Cc2cc(O)c(c(O)c2)[C@@H](CCCC)CCCC[C@H](C)[C@@H](O[C@@H]2OC[C@@H](O)[C@@H](O)[C@H]2O)c2cc(O)c1c(O)c2`?
Answer: pIC50 (MDA-MB-435 [1]): 5.89; pIC50 (MDA-MB-231 [2]): 5.92

Question: With `CC[C@]1(O)C[C@@H]2CN(CCc3c([nH]c4ccccc34)[C@@](C(=O)OC)(c3cc4c(cc3OC)N(C)[C@H]3[C@@](O)(C(=O)OC)[C@H](OC(C)=O)[C@]5(CC)C=CCN6CC[C@]43[C@@H]65)C2)C1` [VINBLASTINE] as the molecule, how does the viability at 0.001 µg/mL (MDA-MB-435 [3]) read?
Answer: Its viability at 0.001 µg/mL is 49%.

Question: What does the source list for `CCCC[C@H]1CCCC[C@H](C)[C@@H](O)c2cc(O)c(c(O)c2)[C@@H](CCCC)CCCC[C@H](C)[C@@H](O[C@@H]2OC[C@@H](O)[C@@H](O)[C@H]2O)c2cc(O)c1c(O)c2`?
Answer: Activity (MDA-MB-231 [4]): Active; Activity (MDA-MB-435 [5]): Active

Question: With `CCCC[C@H]1CCCC[C@H](C)[C@@H](OC(C)=O)c2cc(O)c(c(O)c2)[C@@H](CCCC)CCCC[C@H](C)[C@@H](O[C@@H]2OC[C@@H](O)[C@@H](O)[C@H]2O)c2cc(O)c1c(O)c2` as the molecule, how does the pIC50 (MDA-MB-435 [1]) read?
Answer: The pIC50 was 6.22.

Question: And the pIC50 (MDA-MB-231 [2])?
Answer: The pIC50 was 6.10.

Question: For `CCCCC(Cl)CCCC[C@H](C)[C@@H](O[C@@H]1OC[C@@H](O)[C@@H](O)[C@H]1O)c1cc(O)c([C@@H](CCCC)CCCC[C@H](C)[C@@H](OC(C)=O)c2cc(O)cc(O)c2)c(O)c1` (stereo partly drawn), which Activity (MDA-MB-231 [6]) is on record?
Answer: The Activity was “inactive”.

Question: What about the Activity (MDA-MB-435 [7]) of the same molecule?
Answer: The Activity was “inactive”.

Question: Which Activity (MDA-MB-231 [4]) does the source give for `CCCC[C@H]1CCCC[C@H](C)[C@@H](OC(C)=O)c2cc(O)c(c(O)c2)[C@@H](CCCC)CCCC[C@H](C)[C@@H](OC(C)=O)c2cc(O)c1c(O)c2` here?
Answer: The Activity was “Active”.

Question: What about the Activity (MDA-MB-435 [5]) of the same molecule?
Answer: Its Activity is “Active”.

Question: Which results are given for `CCCC[C@H]1CCCC[C@H](C)[C@@H](O[C@@H]2OC[C@@H](O)[C@@H](O)[C@H]2O)c2cc(O)c(c(O)c2)[C@@H](CCCC)CCCC[C@H](C)[C@@H](O[C@@H]2OC[C@@H](O)[C@@H](O)[C@H]2O)c2cc(O)c1c(O)c2`?
Answer: Activity (MDA-MB-231 [4]): Active; Activity (MDA-MB-435 [5]): Active
